Experimental data taken from ChEMBL document CHEMBL2016466, “Design, synthesis, and biological evaluation of new diaminoquinazolines as β-catenin/Tcf4 pathway inhibitors” (J Med Chem, 2012).

Assays:
SW480 = test: Growth inhibition of human SW480 cells assessed as viable cells after 3 days using resazurin by […] assay; assay type: functional, cell-based; conditions: SW480, 72 h
How it was run: (§1)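 Cells grown in RPMI 1640 + 10% FBS + penicillin/streptomycin, trypsinized and seeded at 2 × 10³ cells/well. Compound added 24 h later as a concentration curve starting at 10 μg/mL with nine further 2-fold dilutions. After 3 days of exposure, viability was read with CellTiter-Blue (resazurin to resorufin). IC50 is the average of three separate experiments.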

HCT-116 [1] = test: Growth inhibition of human HCT116 cells assessed as viable cells after 3 days using resazurin by […] assay; assay type: functional, cell-based; conditions: HCT-116, 72 h; how it was run: as §1
TCF4/beta-catenin = TCF4/beta-catenin (Homo sapiens, UniProt P35222+Q9NQB0); test: Inhibition of beta-catenin/TCF4 pathway expressed in HCT116 cells containing delta45S mutant after 24 hrs by luciferase reporter gene assay; assay type: cell-based; conditions: hct-116
How it was run: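 HCT116 cells at 1 × 10⁴/well, cotransfected with 50 ng TOP-FLASH reporter (Tcf4 binding sites) and 50 ng pTK-β-gal as internal control. At 4 h post-transfection, fresh medium with compound at various concentrations was added. Firefly luciferase was read 24 h after compound addition, normalized to β-galactosidase and expressed as a percentage of control luciferase activity.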

HCT-116 [2] = test: Growth inhibition of human HCT116 cells assessed as clonogenic growth after 9 days using crystal violet staining; assay type: functional, cell-based; conditions: HCT-116, 216 h
How it was run: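 HCT116 cells in RPMI 1640 + 10% FBS + penicillin/streptomycin, plated at 300 cells/well in six-well plates 8 h before treatment with or without inhibitor (highest final concentration 1.5 μM). Incubated 9 days, then fixed with 10% acetic acid in methanol, stained with 0.05% crystal violet and colonies counted. IC50 is the average of three separate experiments.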

[3] = Ratio of IC50 for human HCT116 cells to IC50 for […]/TCF4 pathway expressed in HCT116 cells; assay type: cell-based; conditions: HCT-116

TCF4/beta-catenin, sequence (P35222 2-781 limits assumed, stated change not applied): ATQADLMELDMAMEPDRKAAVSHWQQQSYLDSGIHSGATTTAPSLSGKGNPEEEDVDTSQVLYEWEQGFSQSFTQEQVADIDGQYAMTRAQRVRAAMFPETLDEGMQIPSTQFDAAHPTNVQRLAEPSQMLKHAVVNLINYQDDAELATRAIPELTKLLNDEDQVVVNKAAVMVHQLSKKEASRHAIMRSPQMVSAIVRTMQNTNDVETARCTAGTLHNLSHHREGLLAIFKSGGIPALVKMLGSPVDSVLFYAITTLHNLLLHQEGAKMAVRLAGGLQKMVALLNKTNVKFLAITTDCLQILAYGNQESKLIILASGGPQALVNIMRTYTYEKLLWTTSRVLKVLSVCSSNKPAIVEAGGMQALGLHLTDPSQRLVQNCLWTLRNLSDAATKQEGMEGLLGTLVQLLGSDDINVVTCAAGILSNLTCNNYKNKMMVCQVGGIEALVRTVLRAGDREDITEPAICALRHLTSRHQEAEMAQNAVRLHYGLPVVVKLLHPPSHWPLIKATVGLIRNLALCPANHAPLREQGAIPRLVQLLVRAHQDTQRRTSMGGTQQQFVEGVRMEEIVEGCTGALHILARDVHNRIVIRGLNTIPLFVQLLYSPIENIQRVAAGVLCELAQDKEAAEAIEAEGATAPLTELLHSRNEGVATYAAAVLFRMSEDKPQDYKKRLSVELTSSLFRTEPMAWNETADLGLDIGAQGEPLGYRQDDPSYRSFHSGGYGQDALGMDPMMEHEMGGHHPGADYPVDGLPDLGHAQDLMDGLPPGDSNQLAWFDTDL
TCF4/beta-catenin, sequence (Q9NQB0 whole entry, stated change not applied): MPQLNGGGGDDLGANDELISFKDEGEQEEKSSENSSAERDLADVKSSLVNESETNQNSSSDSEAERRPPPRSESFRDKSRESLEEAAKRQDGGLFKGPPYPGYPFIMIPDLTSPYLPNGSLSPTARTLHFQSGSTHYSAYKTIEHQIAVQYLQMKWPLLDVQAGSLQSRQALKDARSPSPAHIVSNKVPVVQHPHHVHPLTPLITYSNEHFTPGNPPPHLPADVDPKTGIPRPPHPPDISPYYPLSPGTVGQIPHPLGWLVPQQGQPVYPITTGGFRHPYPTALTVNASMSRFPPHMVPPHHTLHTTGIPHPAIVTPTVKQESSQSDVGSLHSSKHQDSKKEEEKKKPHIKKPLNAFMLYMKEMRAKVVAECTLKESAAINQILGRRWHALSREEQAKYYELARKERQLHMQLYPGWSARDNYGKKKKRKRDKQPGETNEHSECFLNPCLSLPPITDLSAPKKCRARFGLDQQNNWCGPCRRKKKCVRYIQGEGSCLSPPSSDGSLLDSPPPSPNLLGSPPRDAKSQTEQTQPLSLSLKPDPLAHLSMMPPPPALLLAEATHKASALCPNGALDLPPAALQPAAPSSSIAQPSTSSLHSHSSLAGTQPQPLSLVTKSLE

Row | Compound | IC50 (SW480) | IC50 (HCT-116 [1]) | IC50 (TCF4/beta-catenin) | IC50 (HCT-116 [2]) | Ratio IC50 [3]
1 | CNc1nc(NCc2ccc(C(=O)Nc3ccc(F)cc3)cc2)c2ccccc2n1 | 4.1 µM | 2.9 µM |  |  | 
2 | CNc1nc(NCc2ccc(NS(=O)(=O)c3ccc(C)cc3)cc2)c2ccccc2n1 | 4.9 µM | 5.8 µM |  |  | 
3 | CCNc1nc(NCc2ccc(C(=O)Nc3ccc(F)cc3)cc2)c2ccccc2n1 | 2.5 µM | 1.9 µM | 3.5 µM |  | 
4 | CNc1nc2ccccc2c(NCc2ccc(NC(=O)c3ccc(F)cc3)cc2)c1C#N | > 20 µM | > 20 µM |  |  | 
5 | Cc1ccc2nc(N(C)C)nc(NCc3ccc(C(=O)NC4CCN(Cc5ccc(F)cc5)CC4)cc3)c2c1 | 1.1 µM | 0.8 µM | 2.5 µM | 0.313 µM | 
6 | CCCNc1nc(NCc2ccc(NC(=O)c3ccc(F)cc3)cc2)c2ccccc2n1 | 2 µM | 1.7 µM | 2.5 µM |  | 2
7 | CC1CN(c2nc(NCc3ccc(C(=O)Nc4ccc(F)cc4)cc3)c3ccccc3n2)CCN1 (racemic) | 3.2 µM | 2.8 µM | > 5 µM |  | 
8 | CN1CCN(c2nc(NCc3ccc(NC(=O)c4ccncc4)cc3)c3ccccc3n2)CC1 | > 20 µM | > 20 µM |  |  | 
9 | CN1CCN(c2nc(NCc3ccc(NC(=O)c4ccc(F)cc4)cc3)c3ccccc3n2)CC1 | 2.5 µM | 1.8 µM |  |  | 
10 | CN(C)c1nc(NCc2ccc(NC(=O)c3ccncc3)cc2)c2ccccc2n1 | 11 µM | 15 µM |  |  | 
11 | Cc1ccc2nc(N3CCNC(C)C3)nc(NCc3ccc(C(=O)NC4CCN(Cc5ccc(F)cc5)CC4)cc3)c2c1 (racemic) | 1 µM | 2 µM | > 5 µM |  | 
12 | C=CCNc1nc(NCc2ccc(C(=O)Nc3ccc(F)cc3)cc2)c2cc(C)ccc2n1 | 10 µM | 13 µM |  |  | 
13 | CCNc1nc(NCc2ccc(NC(=O)c3ccc(F)cc3)cc2Cl)c2ccccc2n1 | 1.6 µM | 1.5 µM |  |  | 
14 | CNc1nc(NCc2ccc(NC(=O)c3ccncc3)cc2)c2ccccc2n1 | > 20 µM | > 20 µM |  |  | 
15 | CCNc1nc(NCc2ccc(C(=O)N[C@H]3C[C@@H]3c3ccccc3)cc2)c2cc(C)ccc2n1 (relative stereo) | 1.8 µM | 1.7 µM | 3.5 µM |  | 
16 | CCCNc1nc2ccccc2c(NCc2ccc(NC(=O)c3ccc(F)cc3)cc2)c1C#N | > 20 µM | > 20 µM |  |  | 
17 | Cc1ccc2nc(N(C)C)nc(NCc3ccc(C(=O)NCc4ccc(F)cc4)cc3)c2c1 | 1.1 µM | 0.9 µM | 2 µM | 0.298 µM | 
18 | Cc1ccc(S(=O)(=O)Nc2ccc(CNc3nc(N4CCN(C)CC4)nc4ccccc34)cc2)cc1 | > 20 µM | > 20 µM |  |  | 
19 | CN(C)c1nc(NCc2ccc(C(=O)N3CCC(C(=O)NCc4ccc(F)cc4)CC3)cc2)c2ccccc2n1 | 5.5 µM | 5.7 µM |  |  | 
20 | CCCNc1nc(NCc2ccc(C(=O)NCCc3ccc(F)cc3)cc2)c2cc(C)ccc2n1 | 1.6 µM | 1.6 µM | 2 µM |  | 
21 | CNc1ncc(C)c(NCc2ccc(NC(=O)c3ccc(F)cc3)cc2)n1 | > 20 µM | > 20 µM |  |  | 
22 | CNc1nc(NCc2ccc(C(=O)NC3CCN(Cc4ccc(F)cc4)CC3)cc2)c2cc(C)ccc2n1 | 1.3 µM | 1.2 µM | 3 µM |  | 
23 | Cc1ccc2nc(N(C)C)nc(NCc3ccc(C(=O)NCCc4ccc(F)cc4)cc3)c2c1 | 1.4 µM | 0.6 µM | 1.5 µM | 0.264 µM | 
24 | CCNc1nc(NCc2ccc(NC(=O)c3ccc(F)cc3)cc2)c2ccccc2n1 | 2.3 µM | 1.4 µM | 3 µM |  | 2
25 | CCCNc1nc(NCc2ccc(C(=O)N3CCC(C(=O)NCc4ccc(F)cc4)CC3)cc2)c2ccccc2n1 | 5.7 µM | 5.5 µM |  |  | 
26 | CCCNc1nc(NCc2ccc(C(=O)NC3CCN(Cc4ccc(F)cc4)CC3)cc2)c2cc(C)ccc2n1 | 1.1 µM | 1.6 µM | 3 µM |  | 

Row | Compound | IC50 (SW480) | IC50 (HCT-116 [1]) | IC50 (TCF4/beta-catenin) | IC50 (HCT-116 [2]) | Ratio IC50 [3]
27 | CCCNc1nc(NCc2ccc(C(=O)N3CCC(C(=O)NCc4ccc(F)cc4)CC3)cc2)c2cc(C)ccc2n1 | 5.2 µM | 4.6 µM |  |  | 
28 | CN(C)c1nc(NCc2ccc(NC(=O)c3ccc(F)cc3)cc2)c2ccccc2n1 | 2.2 µM | 1.3 µM |  |  | 
29 | CCCNc1nc(NCc2ccc(C(=O)NCc3ccc(F)cc3)cc2)c2cc(C)ccc2n1 | 2.2 µM | 4.4 µM |  |  | 
30 | Cc1ccc2nc(N3CCNC(C)C3)nc(NCc3ccc(C(=O)NCc4ccc(F)cc4)cc3)c2c1 (racemic) | 1.4 µM | 2.9 µM |  |  | 
31 | CN(C)CCCNc1nc(NCc2ccc(NC(=O)c3ccc(F)cc3)cc2)c2ccccc2n1 | 14 µM | 10 µM |  |  | 
32 | Cc1ccc2nc(N(C)C)nc(NCc3ccc(C(=O)Nc4ccc(Cl)nc4)cc3)c2c1 | 1.1 µM | 1.3 µM | 2.5 µM |  | 
33 | C=CCNc1nc(NCc2ccc(C(=O)NC3CCN(C(=O)c4ccc(F)cc4)CC3)cc2)c2cc(C)ccc2n1 | 5.2 µM | 6.9 µM |  |  | 
34 | CNc1ncc(Br)c(NCc2ccc(NC(=O)c3ccc(F)cc3)cc2)n1 | > 20 µM | > 20 µM |  |  | 
35 | CCCCNc1nc(NCc2ccc(C(=O)Nc3ccc(F)cc3)cc2)c2ccccc2n1 | 1 µM | 1.4 µM | 1.5 µM | 0.381 µM | 
36 | CNc1nc(NCc2ccc(NC(=O)c3ccc(F)cc3)cc2Cl)c2ccccc2n1 | 2.3 µM | 2 µM |  |  | 
37 | CCCNc1nc(NCc2ccc(C(=O)Nc3ccc(F)cc3)cc2)c2ccccc2n1 | 1.6 µM | 1.5 µM | 3 µM | 0.684 µM | 
38 | Cc1ccc2nc(N(C)C)nc(NCc3ccc(C(=O)N[C@H]4C[C@@H]4c4ccccc4)cc3)c2c1 (relative stereo) | 2.4 µM | 1.3 µM | 3 µM |  | 
39 | CCNc1ncc(C)c(NCc2ccc(NC(=O)c3ccc(F)cc3)cc2)n1 | > 20 µM | > 20 µM |  |  | 
40 | O=C(Nc1ccc(F)cc1)c1ccc(CNc2nc(NC3CC3)nc3ccccc23)cc1 | 2.6 µM | 2.7 µM |  |  | 
41 | CN(C)CCCNc1nc(NCc2ccc(NC(=O)c3ccc(CN4CCN(C)CC4)cc3)cc2)c2ccccc2n1 | > 20 µM | > 20 µM |  |  | 
42 | C=CCNc1nc(NCc2ccc(C(=O)Nc3ccc(F)cc3)cc2)c2ccccc2n1 | 11 µM | 14 µM |  |  | 
43 | Cc1ccc(S(=O)(=O)Nc2ccc(CNc3nc(N(C)C)nc4ccccc34)cc2)cc1 | 13 µM | 11 µM |  |  | 
44 | CN(C)c1nc(NCc2ccc(C(=O)Nc3ccc(F)cc3)cc2)c2ccccc2n1 | 2.6 µM | 1.9 µM | 3 µM |  | 
45 | CNc1nc(NCc2ccc(NC(=O)c3ccc(CN4CCN(C)CC4)cc3)cc2)c2ccccc2n1 | 11 µM | 10 µM |  |  | 
46 | O=S(=O)(Nc1ccc(CNc2nc(NC3CC3)nc3ccccc23)cc1)c1ccc(F)cc1 | 4.1 µM | 4.9 µM |  |  | 
47 | CCCNc1nc(NCc2ccc(C(=O)Nc3ccc(Cl)nc3)cc2)c2cc(C)ccc2n1 | 2.1 µM | 1.5 µM | 2.5 µM |  | 
48 | CCCNc1nc(NCc2ccc(C(=O)NC3CCN(C(=O)c4ccc(F)cc4)CC3)cc2)c2cc(C)ccc2n1 | 5.5 µM | 6.8 µM |  |  | 
49 | CNc1nc(NCc2ccc(C(=O)NCCc3ccc(F)cc3)cc2)c2cc(C)ccc2n1 | 1.5 µM | 1.1 µM | 1 µM |  | 
50 | Cc1ccc2nc(N(C)C)nc(NCc3ccc(C(=O)N4CCC(C(=O)NCc5ccc(F)cc5)CC4)cc3)c2c1 | 5.6 µM | 5.6 µM |  |  | 
51 | CNc1nc(NCc2ccc(NS(=O)(=O)c3ccc(F)cc3)cc2)c2ccccc2n1 | 4.8 µM | 5.3 µM |  |  | 
